# The array DNA melting data of Ke et al. (doi:10.1101/2024.01.08.574731)
# Columns and labels:
# [1] = folding enthalpy; higher = less favourable; fluorescence melt of hairpins on a sequencing array, two-state fit; conditions: sodium 0.088 M
# Method in brief: (§1)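 In 50 mM Na-HEPES pH 8.0 containing 25 mM NaCl, hairpins from the library on a sequenced MiSeq flow cell were imaged for Cy3 fluorescence at 2.5 °C steps up to 60 °C, with Cy3 and quencher oligos annealed. After normalisation to pre-quench Cy3 and to control constructs, two-state fits with bootstrapping gave melting temperature and folding enthalpy. Four replicates were combined by inverse-variance weighting, and fitted temperatures were shifted up by 9.35 °C to match UV melts.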
# [2] = melting temperature; fluorescence melt of hairpins on a sequencing array, two-state fit, raised by 9.35 °C to match UV melts; conditions: sodium 0.088 M
# Method in brief: as §1
Sequence,folding enthalpy [1],Tm [2]
GAACGGGGAAACTCGTTC (((((.(....).))))),-48.7 kcal/mol,50.8 °C
GAACGTGGAAACACATTC (((.(((....))).))),-17.1 kcal/mol,32.9 °C
GAACGTGGAAACACGTCC (.(((((....))))).),-13.6 kcal/mol,41.3 °C
GAACGTGGAAACGTGTTC ((((..(....)..)))),-14.9 kcal/mol,37.5 °C
GAACTACGAAAGTATTTC (((.(((....))).))),-13.6 kcal/mol,32.7 °C
GAACTCACGAAAGTGTTC (((..(((....)))))),-14.3 kcal/mol,29.2 °C
GAACTCCGAAAGGACTTC (((.(((....))).))),-19.5 kcal/mol,29.7 °C
GAACTCGCGAAAGCGTTC (((..(((....)))))),-12.5 kcal/mol,27.4 °C
GAACTGCGAAAGCATTC (((.(((....)))))),-11.7 kcal/mol,30.9 °C
GAACTGCGAAAGCATTTC (((.(((....))).))),-20.1 kcal/mol,38.7 °C
GAACTGGGAAACCAATTC (((.(((....))).))),-12.7 kcal/mol,29.2 °C
GAACTGGGAAACCAGCTC ((.((((....)))).)),-19.4 kcal/mol,38.5 °C
GAACTTGGAAACGAGTTC (((((.(....).))))),-38 kcal/mol,44.2 °C
GAAGAACGAAAGTTATTC (((.(((....))).))),-31.6 kcal/mol,42.5 °C
GAAGAACGAAAGTTTTC (((.(((....)))))),-12.6 kcal/mol,24.9 °C
GAAGAAGGAAACTTCTTC (((((((....))))))),-48.8 kcal/mol,50.6 °C
GAAGACGAAAGTCACTTC ((((((....)))..))),-17.5 kcal/mol,35 °C
GAAGACGAAAGTCATTC ((((((....))).))),-14.1 kcal/mol,31.4 °C
GAAGACGAAAGTCCCTTC ((((((....)))..))),-13.8 kcal/mol,30.8 °C

Sequence,folding enthalpy [1],Tm [2]
GAAGACGAAAGTCCTTC ((((((....))).))),-20.8 kcal/mol,39.2 °C
GAAGACGAAAGTCGTTC ((((((....))).))),-12.3 kcal/mol,37.9 °C
GAAGACGAAAGTCTATTC ((((((....)))..))),-11.4 kcal/mol,30.5 °C
GAAGACGAAAGTCTGTTC ((((((....)))..))),-13.7 kcal/mol,40 °C
GAAGACGAAAGTCTTTC ((((((....))).))),-13.1 kcal/mol,48.1 °C
GAAGACGAAAGTCTTTTC ((((((....)))..))),-13.4 kcal/mol,47.1 °C
GAAGACGGAAACGTCTTC (((((((....))))))),-41.5 kcal/mol,64.5 °C
GAAGAGACGAAAGTCTTC (((..(((....)))))),-9.13 kcal/mol,30.6 °C
GAAGAGCGAAAGCTATTC (((.(((....))).))),-31 kcal/mol,50 °C
GAAGAGCGAAAGCTTTTC (((.(((....))).))),-24.1 kcal/mol,44.7 °C
GAAGAGGAAACTCTTC ((((((....)))))),-34.2 kcal/mol,48.3 °C
GAAGAGGCGAAAGCCTTC (((..(((....)))))),-8.73 kcal/mol,33.2 °C
GAAGAGGGAAACCCCTTC ((((.((....)).)))),-21.2 kcal/mol,35.7 °C
GAAGATGCGAAAGCATTC (((..(((....)))))),-10.7 kcal/mol,29.9 °C
GAAGATGGAAACGTCTTC (((((.(....).))))),-33.9 kcal/mol,43.2 °C
GAAGCAGAAATGCTTC ((((((....)))))),-35.3 kcal/mol,54.5 °C
GAAGCAGGAAACTGCTCC (.(((((....))))).),-12.6 kcal/mol,41.3 °C
GAAGCAGGAAACTGCTTC (((((((....))))))),-39.9 kcal/mol,62.2 °C
GAAGCCGAAAGGCGATTC ((((((....)))..))),-14.9 kcal/mol,58 °C
